From PubChem BioAssay
TbMetRS inhib – Trypanosoma brucei MetRS inhibition | inhibition, % at 11.9 µM | purified T. brucei MetRS, ATP depletion, Kinase-Glo luminescence | hit rate 0.4% among 360,000 | AID 624268;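 active = inhibition above a per-plate cutoff of the control wells' mean inhibition plus 3 SD, cut at about 5.5% in these data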
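Material – parasite MetRS enzyme · Medium – HEPES-MgCl2-KCl buffer plus DTT, spermine, BSA, pyrophosphatase · Reagent – ATP, methionine and E. coli bulk tRNA substrates · Times – 15 min enzyme-compound preincubation, 2 h reaction, 10 min detection, 25 °C · Measured by – luminescence of leftover ATP · Evaluation – percent inhibition relative to median high and low control wells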
MsrA act – bovine methionine sulfoxide reductase A activation; purified bovine MsrA, absorbance read-out; activation, % at 10.6 µM; hit rate 0.3% among 360,000; AID 602163; in the data active = activation above about 7.5%
MsrA inhibitor – bovine MsrA inhibition; purified bovine MsrA, absorbance read-out; inhibition, % at 15.5 µM; hit rate 0.75% among 360,000; in the data active = inhibition above about 4.5%
m5-HT2A agonist – activates the mouse 5-HT2A serotonin receptor. CHO-K1 mHTR2A beta-arrestin complementation, luminescence; percent of 30 µM serotonin response. activation, % at 7.6 µM. AID 624169. hit rate 0.66% among 360,000. P35363;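 active = activation above a run cutoff, the mean activation of all tested compounds plus 3 SD, cut at about 14% in these data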
Target sequence (P35363 whole entry, looked up): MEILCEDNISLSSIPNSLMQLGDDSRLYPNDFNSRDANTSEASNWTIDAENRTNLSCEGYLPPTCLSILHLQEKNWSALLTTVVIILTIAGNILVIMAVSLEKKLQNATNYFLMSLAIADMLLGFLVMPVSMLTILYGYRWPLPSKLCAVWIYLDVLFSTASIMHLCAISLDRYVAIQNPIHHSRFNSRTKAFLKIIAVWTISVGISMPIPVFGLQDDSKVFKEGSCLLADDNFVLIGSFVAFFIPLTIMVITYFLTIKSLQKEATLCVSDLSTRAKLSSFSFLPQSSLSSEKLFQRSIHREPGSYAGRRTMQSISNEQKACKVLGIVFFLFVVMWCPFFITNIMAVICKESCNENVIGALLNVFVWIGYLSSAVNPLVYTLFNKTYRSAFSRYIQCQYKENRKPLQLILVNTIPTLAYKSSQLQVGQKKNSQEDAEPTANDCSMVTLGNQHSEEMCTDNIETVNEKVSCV
AI-2 QS modul – modulates the Vibrio harveyi AI-2 quorum sensing system | AID 2094 | Vibrio harveyi JMH597 AI-2 luminescence/OD600 ratio, 9 h; active compounds read low; strain lacks LuxN and CqsS sensors; 0 = neutral-control median | activity change, % at 7.5 µM | hit rate 0.4% among 300,000; in the data active = activity change below about -75%, passing the limit was not always enough;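 also: luminescence divided by OD600 gain over 9 h not by final OD600 alone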
AHR activator – activators of human aryl hydrocarbon receptor | hit rate 2.5% among 320,000 | activation, % at 5 µM | AHR-responsive luciferase reporter cells, luminescence | P35869; in the data active = activation above about 47%
A number is an active result; - = inactive; . = no result given. Rows were chosen to be rich in hits. Some 4.4% of all compounds tested hit in one or more screens of this group.

SMILES	TbMetRS inhib	MsrA act	MsrA inhibitor	m5-HT2A agonist	AI-2 QS modul	AHR activator
Cc1ccsc1C(=O)OCc1nc2ccsc2c(=O)[nH]1	-	-	-	-	-	-
Cc1cc2nc(-c3ccc(SCc4ccccn4)nc3)[nH]c2cc1C	-	-	-	-	-	48.5
Cc1nn(CC(=O)N2CCCC2)c(=O)c2cc3cc(F)ccc3n12	-	-	-	-	-	-
O=C(O)c1cc(Cl)nc2ccccc12	-	-	-	-	-	-
O=C(N/N=C/c1ccc(N2CCOCC2)cc1)c1ccccn1	-	-	-	-	-	-
CC(CC(=O)NCCc1ccc(Cl)cc1)S(=O)(=O)c1ccc2c(c1)NC(=O)CO2 (centres undefined)	-	-	-	-	-	-
COc1ccc(C(=O)NNC(=O)c2ccc3ccccc3c2)cc1	-	-	-	-	.	.
CCCCc1c(-c2ccccc2OC)ncn1Cc1c(F)cccc1F	.	.	-	.	.	.
CS(=O)(=O)c1ccc(OCCCN2CCC(C(O)(c3ccccc3)c3ccccc3)CC2)cc1	.	.	-	.	.	.
COc1ccc(C(=O)C[n+]2ccc3ccccc3c2C)cc1	-	-	-	-	-	59
Cc1cc(C)c(C#N)c(SCC(=O)NC(C)(C)C)n1	-	-	-	-	-	-
Cc1cc(C)c(NC(=O)CS(=O)CC(=O)Nc2ccc(-n3cnnn3)c(C)c2)c(C)c1 (centres undefined)	-	-	-	-	-	-
COc1ccc(N=Nc2[nH]c3ccc(C)cc3c2O)cc1	-	-	-	-	-	69
COc1cc2ccccc2cc1C(=O)Nc1cc(C)ccn1	-	-	-	-	-	56
Cc1ccccc1-c1ccc2c(c1)[C@@H]1C[C@H]3[C@@H](CN1CC2)[C@H](C)OC(c1ccccc1)N3C (some centres undefined)	.	.	-	.	.	.
Nc1[nH]c(C(=O)c2ccccc2)c(-c2cccnc2)c1C(=O)c1ccccc1	.	.	-	.	.	.
Cc1ccc(Cl)c2sc(NC(=O)C3=COCCO3)nc12	-	-	-	-	-	58
C=CCN=c1scc(-c2ccccc2)n1/N=C/c1ccccn1	-	-	-	-	-	-
O=C(OCC#CCSc1nnc(-c2cccc3ccccc23)o1)c1cnc[nH]1	-	-	-	-	.	-
O=C(NCc1ccc(F)cc1)c1cc(C2CCCCN2C(=O)OCCF)on1 (centres undefined)	-	-	-	-	.	.
COc1ccc(-c2ccc3c(n2)CCCN3S(=O)(=O)c2ccccc2)cc1	.	.	-	.	.	.
Cc1ccc(OCCNCC(O)COc2ccccc2)cc1 (centres undefined)	-	-	-	-	-	65.8
Cc1noc(C(=O)Nc2sc3c(c2C#N)CCC3)c1Cl	-	-	-	-	-	47
Cc1ccccc1-c1nc(-c2ccc(NC(=O)c3cccs3)cc2)no1	-	-	-	-	-	57
Cc1ccc(OCCC(=O)OCC(=O)NNC(=O)c2ccccc2)cc1	-	-	-	-	-	-
SMILES	TbMetRS inhib	MsrA act	MsrA inhibitor	m5-HT2A agonist	AI-2 QS modul	AHR activator
COc1cc(OC)cc(C(=O)Nc2ccc(N3CCOCC3)cc2N2CCOCC2)c1	-	-	-	-	.	-
CCc1ccc(C(O)(CNCc2ccccc2)c2ccccc2)cc1 (centres undefined)	-	-	-	-	-	.
Cc1c(/C=N/NC(=O)CNc2ccccc2)c2ccccn2c1C(=O)c1ccccc1	-	-	-	-	-	53
OCCCn1c(C2CCCN2c2nc(-c3ccc(F)cc3)cs2)nc2cc(C(F)(F)F)ccc21 (centres undefined)	-	-	-	-	-	-
COc1cc(OC)cc(-c2cc(N)n(S(=O)(=O)c3cccc4nsnc34)n2)c1	-	-	-	-	-	55
CCn1cc(C(=O)N2CCN(c3ccc(OC)cc3)CC2)c2cc(OC)c(OC)cc2c1=O	-	-	-	-	-	-
CCn1c(=O)c(C(=O)NCc2cccnc2)c(O)c2ccccc21	-	-	-	-	-	56
CC1(O)c2ccccc2C(=O)N1CCc1ccccc1F (centres undefined)	-	-	-	-	-	76
O=C1c2ccccc2NC(c2cc(Cl)cc(Cl)c2O)N1CCc1ccccn1 (centres undefined)	.	.	-	.	.	.
CCn1c(/C=C/c2ccccc2[N+](=O)[O-])nc2ccccc2c1=O	-	-	-	-	-	-
Cc1ccc(C2/C(=C(\O)c3ccc4c(c3)OCCO4)C(=O)C(=O)N2Cc2cccnc2)cc1 (centres undefined)	-	-	-	-	-	-
C[C@H]1CC[C@]2(O[C@@H](CCO)C[C@H](O)[C@H]2O)O1	-	-	-	-	-	-
Cc1cc(NC(=O)CCSc2ccccc2)ccc1Br	-	-	-	-	-86.7	-
O=C(Nc1nc2cc3c(cc2s1)OCO3)C1CC1	-	-	-	-	-	57
CCN(CCOC(=O)Nc1ccc(Cl)cc1)C(=O)Nc1ccc(Cl)cc1	.	.	-	.	.	.
C=CCn1c(SCc2ccccc2Cl)nnc1-c1sc2nc(C)cc(C)c2c1N	-	-	-	-	-	79
C=CCn1c(-c2cccs2)nc2nc3ccccc3nc21	-	-	-	-	-	70.3
Clc1ccccc1-c1nnc2sc(-c3ccc4c(c3)OCO4)nn12	-	-	-	-	-	56
CCCn1cc(SCC(=O)Nc2ccc3c(c2)OCO3)c2ccccc21	-	-	-	-	-	73
CC[C@H](C)Cc1cn([C@@H](CCCN=C(N)N)C(=O)NCCCCCCCCCCC(=O)N2CCNCC2)nn1	-	-	-	-	-	-
CC(C)C(=O)Nc1nc2cc3c(cc2s1)OCO3	-	-	-	-	-	66
C/C(=N/Nc1ccccc1[N+](=O)[O-])c1ccc([N+](=O)[O-])cc1	-	-	-	-	-	-
N#Cc1c(C(F)(F)F)cc(-c2cccs2)nc1SCc1ccc(Cl)nc1	-	-	-	-	-	-
COc1ccccc1N=Nc1ccc(N)c(C)c1	-	-	-	-	-	59.6
O=C(N/N=C/c1cccc([N+](=O)[O-])c1)c1cc(-c2ccc3c4c(cccc24)CC3)n[nH]1	-	-	-	-	-	51
SMILES	TbMetRS inhib	MsrA act	MsrA inhibitor	m5-HT2A agonist	AI-2 QS modul	AHR activator
O=C(Nc1ccccc1)Nc1ccccc1Br	-	-	-	-	-	-
CCCCn1c2ccccc2c2nnc(SCCN3CCCCC3)nc21	-	-	-	-	-	.
O=C(Nc1ncc2c(n1)-c1ccccc1OC2)c1ccc(F)cc1	-	-	-	-	-	55
Cc1cc(C)n(-c2nc(NCCCO)c3c4c(sc3n2)CCCC4)n1	-	-	-	-	-	-
COc1ccc(NC(=O)C2(C)CCN2CCOc2ccc(C)cc2)cc1OC (centres undefined)	-	-	-	-	.	.
Cc1ccc(C23OCCN2CCn2nc4ccccc4c23)cc1 (centres undefined)	-	-	-	-	.	-
CCOc1ccc(/C=C2\SC(=S)N(NS(=O)(=O)c3ccccc3)C2=O)cc1OC	-	-	-	-	-	-
Cc1ccc(C(=O)Oc2oc(-c3ccccc3)nc2C=Nc2ccc(N(C)C)cc2)cc1	-	-	-	-	-	57.6
O=C(Nc1ccc(Cl)c(Cl)c1)Nc1ccc(N2CCCC2)c(S(=O)(=O)Nc2ccccc2Cl)c1	-	-	-	-	-	-
